Here are results for 47 compounds from PubChem BioAssay AID1515 (The Scripps Research Institute Molecular Screening Center, 2009).

Each structure is given as a SMILES string. Among all 220,000 compounds or so, about 440 (0.2%) were called active.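 Rule for the calls: active = inhibition above the campaign mean of all tested compounds plus 3 SD (cut at about 14% in these data); inactive = the rest.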 Only a selection was taken, and actives are over-represented in it overall.

In the test the target is Serine hydrolase RBBP9 (Homo sapiens) (UniProt O75884). The test is described as follows: blockers of RBBP9 serine hydrolase labeling – biochemical, fluorescence polarization, FP-Rh probe, HTS, primary screen (AID 1515).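 Note: plate controls were DMSO wells with RBBP9 for no effect and wells lacking RBBP9 protein for full effect.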 The conditions noted are these: recombinant RBBP9, FP-Rh probe fluorescence polarization; at 7.94 µM; hits give high values. In a few lines: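 System: RBBP9 protein / Quantity: 2.5 µM RBBP9 dispensing solution, before mixing / Also added: Serine-hydrolase probe FP-Rh, 375 nM pre-mixing / Dosing: 7.94 µM single dose, 0.794% DMSO / Timing: enzyme-compound preincubation 30 min, then probe labeling 45 min, 25 °C / Signal: FP readout at 525/598 nm / Controls: DMSO-treated enzyme wells and wells lacking RBBP9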
Chain of Serine hydrolase RBBP9 (Homo sapiens) (O75884 whole entry, looked up): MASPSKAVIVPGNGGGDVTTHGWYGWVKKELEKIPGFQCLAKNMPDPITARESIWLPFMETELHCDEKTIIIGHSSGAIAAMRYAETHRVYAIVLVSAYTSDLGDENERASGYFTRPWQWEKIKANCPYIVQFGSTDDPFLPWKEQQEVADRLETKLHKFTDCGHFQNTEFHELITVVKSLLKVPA
Background: In fluorescence polarisation assays a small probe gives low polarisation when free and higher when bound to something large.
As to `CC(=O)Nc1ccc(NC(=S)NC(=O)c2ccc([N+](=O)[O-])c(C)c2)cc1`, the inhibition was 6.76% (inactive).
In the case of `O=C(CCC1CCCN(Cc2ccc(O)c(Cl)c2)C1)NCc1ccccc1F` (configuration not stated), the inhibition was -3.09% (inactive).
Consider `Cc1ccc(-c2nc(C)sc2CC(=O)O)cc1`, for which the inhibition is -5.14% (inactive).
Consider `CC1=CC(C)(C)N(C(=O)CSc2nnc(-c3ccccc3)o2)c2ccc(C)cc21`, for which the inhibition is -8.58% (inactive).
The figure for `COCCNC(=O)Nc1ccc2nc(-c3ccco3)c(-c3ccco3)nc2c1` is 17.9% (active); for `CN(C)c1ccc(C=NCCc2ccc(S(N)(=O)=O)cc2)cc1` it is -3.47% (inactive).
Consider `Cn1c(CSCC(=O)Nc2ccccc2)nnc1SCc1ccccc1`, for which the inhibition was 1.33% (inactive).
For `CCC(=O)c1ccc(OCC(O)CN2CC(C)OC(C)C2)cc1` (configuration not stated), the inhibition was -8.04% (inactive).
With `CCN(CC)Cc1nc2sc(C)c(C)c2c(=O)[nH]1`, the inhibition was 0.79% (inactive).
The figure for `COc1ccc(C2NC(=S)NC3=C2CCc2ccccc23)cc1OC` (configuration not stated) is -1.09% (inactive); for `O=C(NCCCn1ccnc1)C(=O)NCC1OCCN1S(=O)(=O)c1cc(F)ccc1F` (configuration not stated) it is -2.12% (inactive).
For the compound `COC(=O)Cc1ccc(NC(=S)NCc2ccco2)cc1`, the inhibition was -2.67% (inactive).
As for `COc1ccc(-n2nnnc2SCc2nc(N)nc(N3CCOCC3)n2)cc1`, the inhibition is 14.8% (active).
Regarding `CCC(C)c1ccc(NC(=S)NCc2ccccn2)cc1` (configuration not stated), the inhibition was -8.32% (inactive).
For `O=C(NCC1CCN(Cc2ccccc2Cl)CC1)Nc1cccc(Cl)c1`, the inhibition was -3.66% (inactive).
Consider `Cc1cc([N+](=O)[O-])nn1CCCC(=O)Nc1cccnc1Cl`, for which the inhibition was -5.84% (inactive).
The figure for `Cc1ccc(CS(=O)(=O)CCC(=O)NC2CC2)cc1` is -3.2% (inactive); for `O=c1[nH][nH]c(=O)c2cc(N3CCCC3)ccc12` it is 0.44% (inactive); for `COc1ccc(C2CC(c3ccccc3)=NN2C(=O)CSc2nccc(=O)[nH]2)cc1` (configuration not stated) it is -13.6% (inactive).
In the case of `CC1(C)CC2CC(C)(CN2c2ncnc3ccc(Br)cc23)C1` (configuration not stated), the inhibition was -2.76% (inactive).
On to `CCS(=O)(=O)c1ccc(O)c(NC(=O)COc2ccc(Cl)cc2)c1`, for which the inhibition was -5.54% (inactive).
The figure for `CCC(=O)Nc1ccc(C(=O)Nc2cccc(OC)c2)cc1` is -4.79% (inactive); for `COCCN(Cc1nc(-c2ccc(C(F)(F)F)cc2)no1)C(C)C` it is 15% (active).
Turning to `CCCc1nc(SCC(=O)Nc2ccc(S(=O)(=O)N(C)C)cc2)c2ccccc2n1`, the inhibition was -8.27% (inactive).
The figure for `COc1cc(NC(=S)NCc2ccc(S(N)(=O)=O)cc2)cc(OC)c1` is 1.34% (inactive).
The figure for `Cc1cc(C#N)c(SCC(N)=O)nc1-c1ccc(F)cc1` is -8.75% (inactive).
As to `CN(/C(=N/S(=O)(=O)c1cccs1)c1ccccc1)c1ccc(O)cc1`, the inhibition is -5.39% (inactive).
In the case of `Cc1ccc2nc(SCc3cn4c(C)cc(C)nc4n3)[nH]c2c1`, the inhibition is -9.49% (inactive).
Regarding `O=C1CC(c2ccccc2)=NN1c1ccc([N+](=O)[O-])cc1`, the inhibition was -12.2% (inactive).
In the case of `Cc1ccc(NC(=O)CN2CCC(C(N)=O)CC2)cc1[N+](=O)[O-]`, the inhibition is 28.6% (active).
The figure for `COc1cc2c3c(c1)/C(=C1/SC(=S)NC1=O)C(=O)N3C(C)(C)C=C2C` is -0.69% (inactive); for `Oc1ccc(N=Cc2c(O)ccc3ccccc23)cc1` it is 5.11% (inactive).
The figure for `O=C(CCCC(=O)N(CC(=O)NC1CCCC1)Cc1ccccc1Cl)Nc1ccccn1` is 16.9% (active); for `Cc1ccc(C(O)P(=O)(OC(C)C)c2ccc(N(C)C)cc2)cc1` (configuration not stated) it is -1.11% (inactive); for `CCOC(=O)NN1C(=O)c2ccccc2NC1c1ccccc1O` (configuration not stated) it is 0.52% (inactive).
Regarding `Cc1ccc(OCC(=O)N2CCN(C(=O)c3cccnc3)CC2)cc1`, the inhibition was -7.21% (inactive).
Consider `COc1cccc(NC(=O)c2ccc3c(SCC(=O)O)c4c(nc3c2)CCCC4)c1`, for which the inhibition is 14.3% (active).
The figure for `COc1ccc(/C=N/NC(=O)c2ccccc2)cc1OS(=O)(=O)c1ccccc1` is -7.38% (inactive); for `Cc1c(NC(=O)CN2C(=O)C(=O)N(Cc3ccccc3)C2=O)c(=O)n(-c2ccccc2)n1C` it is -6.97% (inactive); for `CC(C)NC(=O)C(=O)NCCCOC(C)C` it is -0.43% (inactive).
Regarding `Cc1cc(C)c[n+](-c2nc3ccccc3nc2[N-]S(=O)(=O)c2cccs2)c1`, the inhibition was -7.26% (inactive).
For the compound `Cc1ccccc1NS(=O)(=O)CCCCC(Cl)(Cl)Cl`, the inhibition is 2.33% (inactive).
The figure for `O=C(CSc1nc2ccccc2s1)Nc1ccc(C(=O)O)cc1` is -5.16% (inactive).
The figure for `COc1cccc(NC(=O)NCc2ccc(F)cc2)c1` is -0.62% (inactive); for `COc1ccc2c(c1)C(C)=CC(C)(C)N2C(=O)Nc1ccccc1` it is 14.3% (active); for `COc1ccc([C@H]2[C@H](C(C)=O)N3N=Cc4ccccc4C3C23C(=O)OC(C)(C)OC3=O)cc1` (some centres not stated) it is 0.49% (inactive).
As to `COc1ccc2c(c1)CC[C@@H]1[C@@H]2CC[C@]2(C)C(=O)CC[C@@H]12`, the inhibition was -1.04% (inactive).

Usually inhibition stands for the change of the read-out against control, counted positive when it falls.
